Legend:
Type in all cases: functional
ACHN = assay: Cytotoxicity against human ACHN cells assessed as cell growth at 10^-5 M after 48 hrs by SRB assay; conditions: read-out: Activity
Summary of the method: (§1)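 NCI 60 single-dose screen at 10^-5 M. Cells in RPMI 1640 with 5% FBS and 2 mM L-glutamine, preincubated 24 h at 37 °C/5% CO2. Drug from DMSO stock, then 48 h exposure. TCA fixation, SRB staining, absorbance at 515 nm. Result given as percent growth of treated cells relative to untreated control.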

[1] = Cytotoxicity against human NCI-ADR-RES cells assessed as cell growth at 10^-5 M after 48 hrs by SRB assay; conditions: read-out: Activity
Summary of the method: (§2)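 NCI 60-panel single-dose primary screen at 10^-5 M. Cells are grown in RPMI 1640 with 5% FBS and 2 mM L-glutamine and preincubated 24 h at 37 °C. Drug exposure is 48 h. Cells are TCA-fixed, stained with SRB and absorbance is read at 515 nm. Results are reported as percent growth of treated cells versus untreated controls, corrected using time-zero plates.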

PC-3 = assay: Cytotoxicity against human PC3 cells assessed as cell growth at 10^-5 M after 48 hrs by SRB assay; conditions: PC-3, 48 h, read-out: Activity; summary of the method: as §2
M14 = assay: Cytotoxicity against human M14 cells assessed as cell growth at 10^-5 M after 48 hrs by SRB assay; conditions: M14, 48 h, read-out: Activity; summary of the method: as §1
Malme-3M = assay: Cytotoxicity against human MALME-3M cells assessed as cell growth at 10^-5 M after 48 hrs by SRB assay; conditions: read-out: Activity; summary of the method: as §1
CCRF-CEM = assay: Cytotoxicity against human CCRF-CEM cells assessed as cell growth at 10^-5 M after 48 hrs by SRB assay; conditions: read-out: Activity; summary of the method: as §1
SF-539 = assay: Cytotoxicity against human SF539 cells assessed as cell growth at 10^-5 M after 48 hrs by SRB assay; conditions: SF-539, 48 h, read-out: Activity; summary of the method: as §2
NCI-H460 = assay: Cytotoxicity against human NCI-H460 cells assessed as cell growth at 10^-5 M after 48 hrs by SRB assay; conditions: NCI-H460, 48 h, read-out: Activity; summary of the method: as §2
RXF 393 = assay: Cytotoxicity against human RXF393 cells assessed as cell growth at 10^-5 M after 48 hrs by SRB assay; conditions: RXF 393, 48 h, read-out: Activity; summary of the method: as §2
DU-145 = assay: Cytotoxicity against human DU145 cells assessed as cell growth at 10^-5 M after 48 hrs by SRB assay; conditions: DU-145, 48 h, read-out: Activity; summary of the method: as §1
HCT-116 = assay: Cytotoxicity against human HCT116 cells assessed as cell growth at 10^-5 M after 48 hrs by SRB assay; conditions: HCT-116, 48 h, read-out: Activity; summary of the method: as §1
SNB-75 = assay: Cytotoxicity against human SNB75 cells assessed as cell growth at 10^-5 M after 48 hrs by SRB assay; conditions: SNB-75, 48 h, read-out: Activity; summary of the method: as §2
U-251 = assay: Cytotoxicity against human U251 cells assessed as cell growth at 10^-5 M after 48 hrs by SRB assay; conditions: U-251, 48 h, read-out: Activity
Summary of the method: (§3)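 NCI primary single-dose screen at 10^-5 M. Cells grown in RPMI 1640 with 5% FBS and 2 mM L-glutamine, given 24 h before drug addition, then 48 h exposure at 37 °C, 5% CO2. Cells TCA-fixed, stained with SRB, read at 515 nm. Reported as percent growth of treated cells relative to untreated controls.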

RPMI-8226 = assay: Cytotoxicity against human RPMI8226 cells assessed as cell growth at 10^-5 M after 48 hrs by SRB assay; conditions: RPMI-8226, 48 h, read-out: Activity; summary of the method: as §2
Hs-578T = assay: Cytotoxicity against human Hs578T cells assessed as cell growth at 10^-5 M after 48 hrs by SRB assay; conditions: read-out: Activity; summary of the method: as §1
UO-31 = assay: Cytotoxicity against human UO31 cells assessed as cell growth at 10^-5 M after 48 hrs by SRB assay; conditions: UO-31, 48 h, read-out: Activity; summary of the method: as §3
OVCAR-4 = assay: Cytotoxicity against human OVCAR4 cells assessed as cell growth at 10^-5 M after 48 hrs by SRB assay; conditions: OVCAR-4, 48 h, read-out: Activity; summary of the method: as §2
MCF7 = assay: Cytotoxicity against human MCF7 cells assessed as cell growth at 10^-5 M after 48 hrs by SRB assay; conditions: MCF7, 48 h, read-out: Activity; summary of the method: as §1
HOP-62 = assay: Cytotoxicity against human HOP62 cells assessed as cell growth at 10^-5 M after 48 hrs by SRB assay; conditions: HOP-62, 48 h, read-out: Activity; summary of the method: as §1
SN12C = assay: Cytotoxicity against human SN12C cells assessed as cell growth at 10^-5 M after 48 hrs by SRB assay; conditions: read-out: Activity; summary of the method: as §2
SW-620 = assay: Cytotoxicity against human SW620 cells assessed as cell growth at 10^-5 M after 48 hrs by SRB assay; conditions: SW-620, 48 h, read-out: Activity; summary of the method: as §3
OVCAR-8 = assay: Cytotoxicity against human OVCAR8 cells assessed as cell growth at 10^-5 M after 48 hrs by SRB assay; conditions: OVCAR-8, 48 h, read-out: Activity; summary of the method: as §2
IGROV-1 = assay: Cytotoxicity against human IGROV1 cells assessed as cell growth at 10^-5 M after 48 hrs by SRB assay; conditions: IGROV-1, 48 h, read-out: Activity; summary of the method: as §1
A498 = assay: Cytotoxicity against human A498 cells assessed as cell growth at 10^-5 M after 48 hrs by SRB assay; conditions: A498, 48 h, read-out: Activity; summary of the method: as §1
MOLT-4 = assay: Cytotoxicity against human MOLT4 cells assessed as cell growth at 10^-5 M after 48 hrs by SRB assay; conditions: MOLT-4, 48 h, read-out: Activity; summary of the method: as §2
SF-295 = assay: Cytotoxicity against human SF295 cells assessed as cell growth at 10^-5 M after 48 hrs by SRB assay; conditions: SF-295, 48 h, read-out: Activity; summary of the method: as §2
MDA-MB-435 = assay: Cytotoxicity against human MDA-MB-435 cells assessed as cell growth at 10^-5 M after 48 hrs by SRB assay; conditions: MDA-MB-435, 48 h, read-out: Activity; summary of the method: as §1
NCI-H23 = assay: Cytotoxicity against human NCI-H23 cells assessed as cell growth at 10^-5 M after 48 hrs by SRB assay; conditions: NCI-H23, 48 h, read-out: Activity; summary of the method: as §2
HCT-15 = assay: Cytotoxicity against human HCT15 cells assessed as cell growth at 10^-5 M after 48 hrs by SRB assay; conditions: HCT-15, 48 h, read-out: Activity; summary of the method: as §1
MDA-MB-468 = assay: Cytotoxicity against human MDA-MB-468 cells assessed as cell growth at 10^-5 M after 48 hrs by SRB assay; conditions: MDA-MB-468, 48 h, read-out: Activity; summary of the method: as §2
HCC 2998 = assay: Cytotoxicity against human HCC2998 cells assessed as cell growth at 10^-5 M after 48 hrs by SRB assay; conditions: HCC 2998, 48 h, read-out: Activity; summary of the method: as §1
NCI-H226 = assay: Cytotoxicity against human NCI-H226 cells assessed as cell growth at 10^-5 M after 48 hrs by SRB assay; conditions: NCI-H226, 48 h, read-out: Activity; summary of the method: as §2

Row | SMILES | growth at 10 µM (ACHN) | growth at 10 µM [1] | growth at 10 µM (PC-3) | growth at 10 µM (M14) | growth at 10 µM (Malme-3M) | growth at 10 µM (CCRF-CEM) | growth at 10 µM (SF-539) | growth at 10 µM (NCI-H460) | growth at 10 µM (RXF 393) | growth at 10 µM (DU-145) | growth at 10 µM (HCT-116) | growth at 10 µM (SNB-75) | growth at 10 µM (U-251) | growth at 10 µM (RPMI-8226) | growth at 10 µM (Hs-578T) | growth at 10 µM (UO-31) | growth at 10 µM (OVCAR-4) | growth at 10 µM (MCF7) | growth at 10 µM (HOP-62) | growth at 10 µM (SN12C) | other results
1 | NC(=O)Nc1ccc2ncnc(Nc3ccc(Cl)cc3)c2c1 | 47.4% | 88.7% | 79% | 107% | 117% | 96% | 95.7% | 88% | 93.7% | 52% | 96.4% | 95% | 95.7% | 101% | 87.8% | 58% | 91.9% | 86.5% | 86.2% | 81.9% | growth at 10 µM (SW-620): 99.1%; growth at 10 µM (OVCAR-8): 89.5%; growth at 10 µM (IGROV-1): 61%; growth at 10 µM (A498): 43.4%; growth at 10 µM (MOLT-4): 71.2%; growth at 10 µM (SF-295): 90.7%; growth at 10 µM (MDA-MB-435): 97.8%; growth at 10 µM (NCI-H23): 100%; growth at 10 µM (HCT-15): 93.1%; growth at 10 µM (MDA-MB-468): -7.15%; growth at 10 µM (HCC 2998): 97.9%; growth at 10 µM (NCI-H226): 99.8%
2 | CCOC(=O)/C(C#N)=C\Nc1ccc2ncnc(Nc3ccc(Cl)cc3)c2c1 | 51.2% | 72% | 60.6% | 106% | 142% | 50.1% | 103% | 70% | 83.2% | 49.2% | 84.5% | 86.3% | 84.7% | 62.9% | 89.3% | 43% | 89% | 111% | 107% | 87% | growth at 10 µM (SW-620): 97.3%; growth at 10 µM (OVCAR-8): 83.3%; growth at 10 µM (IGROV-1): 52.4%; growth at 10 µM (A498): 53.1%; growth at 10 µM (MOLT-4): 50.1%; growth at 10 µM (SF-295): 74.3%; growth at 10 µM (MDA-MB-435): 70.5%; growth at 10 µM (NCI-H23): 92.5%; growth at 10 µM (HCT-15): 84.9%; growth at 10 µM (MDA-MB-468): 26.6%; growth at 10 µM (HCC 2998): 101%; growth at 10 µM (NCI-H226): 99.3%
3 | NC(=O)Nc1ccc2ncnc(Nc3cccc(O)c3)c2c1 | 103% | 96.8% | 102% | 102% | 121% | 108% | 109% | 108% | 111% | 90.4% | 109% | 102% | 87.8% | 112% | 105% | 80.1% | 112% | 97.3% | 92.8% | 94.9% | growth at 10 µM (SW-620): 99.1%; growth at 10 µM (OVCAR-8): 98.9%; growth at 10 µM (IGROV-1): 107%; growth at 10 µM (A498): 77.4%; growth at 10 µM (MOLT-4): 98.8%; growth at 10 µM (SF-295): 98.1%; growth at 10 µM (MDA-MB-435): 101%; growth at 10 µM (NCI-H23): 100%; growth at 10 µM (HCT-15): 108%; growth at 10 µM (MDA-MB-468): 67.9%; growth at 10 µM (HCC 2998): 102%; growth at 10 µM (NCI-H226): 102%
